Like-named read-outs stand apart in the source and are kept apart here.
What was measured:
[1] = tested on: human peripheral lymphocytes; experiment: In vitro micronucleus; type: cell-based; details: 72 h incubation
How it was run: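 Whole blood from 3 healthy non-smoking donors (25–30 y) was treated with test compound at 0.5, 1.0 or 2.0 μg/mL in 2% DMSO for 72 h. Controls were distilled water, 2% DMSO and 10 mM EMS. Cytochalasin-B was added at 48 h and smears were Giemsa-stained. NDI was scored from 1000 cells and MN from 1000 binucleated cells per repeat, 3 donors, ANOVA.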

[2] = tested on: human lymphocytes; details: 100 and 200 μg/mL; ref Ündeğer and Başaran (2005); cited from earlier work
[3] = tested on: human peripheral lymphocytes; details: compared to the control group; ref Gomez-Arroyo et al. (1987); cited from earlier work
[4] = tested on: Escherichia coli; details: ref Mohn, 1973; Bianchi et al., 1994; cited from earlier work
[5] = tested on: Saccharomyces cerevisia; details: ref Mohn, 1973; Bianchi et al., 1994; cited from earlier work
[6] = tested on: Salmonella typhimurium; details: ref Mohn, 1973, Bianchi et al., 1994, cited from earlier work
[7] = 10mM, 3000 binucleated cells counted

Structure (SMILES)	MN within binucleat (1) [1, 7]	MN within binucleat (2) [1, 7]	MN within binucleat (3) [1, 7]	%MN±S.E. ([1]; 10mM, compared with distilled water)	MN within binucleat (1) ([1]; 0.5 μg/mL, 3000 binucleated cells counted)	%MN±S.E. ([1]; 0.5 μg/mL, compared with DMSO)	NDI±S.E. ([1]; 0.5 μg/mL, compared with DMSO)	MN within binucleat (1) ([1]; 1.0 μg/mL, 3000 binucleated cells counted)	%MN±S.E. ([1]; 1.0 μg/mL, compared with DMSO)	NDI±S.E. ([1]; 1.0 μg/mL, compared with DMSO)	MN within binucleat (1) ([1]; 2.0 μg/mL, 3000 binucleated cells counted)	%MN±S.E. ([1]; 2.0 μg/mL, compared with DMSO)	DNA damage [2]	sister chromatid exchanges [3]	mutagenicity [4]	mutagenicity [5]	mutagenicity ([6]; strain TA 100)	mutagenicity ([6]; strains TA 1535, TA 1537, TA 1538, TA 98 and TA 102)
CCOS(C)(=O)=O [EMS, ethyl methanesulfonate, reference compound]	107	16	10	5.63 ± 1.60%	–	–	–	–	–	–	–	–	–	–	–	–	–	–
CNC(=O)CSP(=S)(OC)OC [DIM]	–	–	–	–	27	0.90 ± 0.72%	1.54 ± 0.20	29	0.97 ± 0.63%	1.54 ± 0.23	63	2.10 ± 0.13%	significantly increased DNA damage	increased sister chromatid exchanges	mutagenic	mutagenic	mutagenic	non-mutagenic
COP(=S)(OC)Oc1ccc([N+](=O)[O-])cc1 [methyl parathion]	–	–	–	–	–	–	–	–	–	–	–	–	significantly increased DNA damage	increased sister chromatid exchanges	–	–	–	–

Source: paper PMC6423489 (Heliyon, 2019)
